PMI act: activators of human phosphomannose isomerase | purified human PMI, coupled resazurin fluorescence, 20 min; hits give high values; 1 = vehicle control, 0 substrate-free wells | activation factor at 20 µM | 190,000 compounds, 0.005% hits | P34949;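 active = activation factor of 2 or more at 20 µM, relative to plate controls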
Target sequence (P34949 whole entry, looked up): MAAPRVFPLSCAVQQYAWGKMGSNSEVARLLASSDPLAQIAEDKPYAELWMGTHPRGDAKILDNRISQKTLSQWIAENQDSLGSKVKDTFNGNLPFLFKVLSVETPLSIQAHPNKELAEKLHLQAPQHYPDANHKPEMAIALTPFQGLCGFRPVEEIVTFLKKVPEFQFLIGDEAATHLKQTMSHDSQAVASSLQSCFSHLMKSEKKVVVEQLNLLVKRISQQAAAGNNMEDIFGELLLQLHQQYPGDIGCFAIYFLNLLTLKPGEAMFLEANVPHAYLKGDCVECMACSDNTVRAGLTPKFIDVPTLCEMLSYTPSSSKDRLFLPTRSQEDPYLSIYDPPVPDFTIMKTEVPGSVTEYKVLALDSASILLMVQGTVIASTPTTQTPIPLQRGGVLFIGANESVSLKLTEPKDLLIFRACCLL
TNAP inh hi DEA: inhibitors of human TNAP at high phosphate acceptor concentration | P05186 | purified TNAP, CDP-star luminescence, 1 M DEA | inhibition, % at 20 µM | 200,000 compounds, 0.03% hits;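 active = over 50% inhibition of tissue-nonspecific alkaline phosphatase at 20 µM in the single-dose screen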;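 note: plate controls were DMSO wells for no effect and EDTA-quenched wells as full inhibition for full effect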
TNAP inh noacc: inhibitors of human TNAP without phosphate acceptor; purified TNAP, CDP-star luminescence, 30 min; AID 1012; 200,000 compounds, 0.26% hits; inhibition, % at 20 µM;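 active = tissue-nonspecific alkaline phosphatase inhibition above about 50% at 20 µM in the single-dose screen, limit read from the data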;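 note: 0% = DMSO negative control and 100% = EDTA positive control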
TNAP act hiacc: activators of human TNAP at high phosphate acceptor concentration | 200,000 tested, under 10 active | purified TNAP, CDP-star luminescence, 1 M DEA, 30 min; hits give high values; 0 = EDTA background, 1 = DMSO-only activity | AID 1136 | activation factor at 20 µM | P05186;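 active = activation factor at least 2 at 20 µM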
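Dosing: 20 µM single point. System: human TNAP. Amount: TNAP 1/800 final. Incubation: 30 min, room temperature. Read-out: TNAP activation factor scaled between EDTA and DMSO control wells. Signal: luminescence from CDP-star hydrolysis. Medium: 1 M DEA, pH 9.8, Mg2+, Zn2+. Control set: EDTA negative control, DMSO positive control.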
PMI act satM6P: PMI (human) activation, high substrate | 190,000 compounds, 0.34% hits | AID 1216 | activation factor at 20 µM | P34949 | coupled PMI enzyme assay, resazurin fluorescence, 20 min; hits give high values; 1 = untreated enzyme, 0 = substrate-free blank;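 active = activation factor of 2 or more at 20 µM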
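Material: human phosphomannose isomerase with PGI, G6PDH, diaphorase coupling enzymes. Quantity: 15 ng/mL PMI. Medium: HEPES pH 7.4 buffer with MgCl2 and Tween-20. Reagent: Near-saturating mannose-6-phosphate, 1.0 mM. Compound: 20 µM single dose. Times: enzyme reaction with compound 20 min at room temperature. Detection: resorufin fluorescence at Ex 544/Em 590 nm.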
Active calls of the source: *; . = not tested or not shown. In the library only some 0.64% were active in any assay of this set; here they are far more common.

SMILES	PMI act	TNAP inh hi DEA	TNAP inh noacc	TNAP act hiacc	PMI act satM6P
Cc1ccc(C)c(S(=O)(=O)N=Nc2c(O)[nH]c3ccccc23)c1	1.8	2.3	-2.6	1	2.1*
N#Cc1c2ccc(O)cc2n2ccccc12	0.7	-0.6	-13.7	1	0.4
OC(Cn1cncn1)(c1ccccc1)c1ccccc1	0.9	-2.4	-9.6	1	1
C=CCN1C(=O)/C(=C\C=C2\N(C)c3ccccc3C2(C)C)SC1=S	0.8	48.6	-3.7	0.5	0.7
c1ccc2c(-c3[nH]ncc3CNCCCn3ncc4ccccc43)cccc2c1	0.9	-3.7	4.5	1	0.9
COC(=O)C(NNc1ccccc1)(NC(=O)c1ccccc1F)C(F)(F)F (configuration not stated)	1.5	-4.0	-12.2	1	2.3*
Nc1nc(SCC(=O)N2CCCC2)[nH]c(=O)c1-c1ccccc1	1	-2.6	-8.4	1	1
O=[N+]([O-])c1ccc(CSc2nnc(SCc3ccc(Cl)cc3)s2)cc1	0.9	0.4	-7.0	1	1.1
S=C(NCCc1ccccc1)Nc1cccc2cnccc12	0.9	1.5	53.1*	1	0.4
COc1cc(/C=N/Nc2ccc(Cl)c(C(=O)O)c2)ccc1OC(=O)c1cccs1	1.6	-1.0	-10.4	1	2.4*
C/C(=N\NC(=O)c1cccc([N+](=O)[O-])c1)c1ccncc1	1.2	-7.8	2.6	1.1	1.1
Cc1ccc(S(=O)(=O)N=Nc2c(O)[nH]c3ccccc23)cc1	2.2*	-6.5	-8.3	1.1	2.4*
CC1CCC2C(=O)N(c3ccc(C(=O)NCc4ccccc4)cc3)C(=O)C2C1 (configuration not stated)	1	-0.1	-14.2	1	0.9
COc1cc(OC)c(-c2c3cc(O)c(=O)cc-3oc3cc(O)c(O)cc23)cc1OC	0.3	21.7	-324.9	0.8	0.3
COC(=O)/C(=N/Nc1ccccc1C)N1CCCc2ccccc21	1.5	0.1	-13.5	1	2*
CC1(C)CC(=O)C(CC(=O)Nc2cc(C(F)(F)F)ccc2Cl)C(=O)C1	1.3	35.3	52.3*	0.6	1.1
C=CCOc1c(Br)cc(/C=N/n2c(CC)n[nH]c2=S)cc1Br	1.2	16.0	58.7*	0.8	1.2
CCn1c(SCC(=O)Nc2sc3c(c2C#N)CCC(C(C)(C)C)C3)nnc1-c1ccco1 (configuration not stated)	0.8	3.5	-3.1	1	0.8
CC12CCC(C(=O)N(CC(O)CN3CCCCCC3)C1=O)C2(C)C (configuration not stated)	0.9	-1.0	-16.7	1	1
COc1ccc(/C=C/C(=O)NCCN=C2NS(=O)(=O)c3ccccc32)cc1	1	-4.5	-3.9	1	1
COc1cc(/C=C/C(=O)c2ccc(C)c([N+](=O)[O-])c2)cc(OC)c1O	0.8	59.0*	49.7	0.4	0.8
Cc1ccccc1N=C1NN=C(c2ccccc2F)CS1	0.8	1.5	-18.0	1	1
Cc1nnc2c3cnn(-c4ccc(Cl)cc4)c3ncn12	1	-5.2	67.4*	1.1	1
Cn1c(O)c(/C=N/Nc2ccccc2)c(=O)n(C)c1=O	1.7	0.7	-11.4	1	2.6*
O=C(NNc1cc(Br)c(O)c(Br)c1)c1ccccc1	1.6	3.4	33.9	1	2*
SMILES	PMI act	TNAP inh hi DEA	TNAP inh noacc	TNAP act hiacc	PMI act satM6P
Cc1ccc(/C=C/C(=O)NCc2ccc(S(N)(=O)=O)cc2)o1	1	4.7	17.7	1	0.9
Nc1nc(SCC(=O)N2CCc3ccccc32)[nH]c(=O)c1-c1ccccc1	1	-9.0	66.4*	1.1	1.1
Cc1cccc(N2CCN(Cc3nc(-c4cccc(Oc5ccccc5)c4)oc3C)CC2)n1	.	-7.6	-10.8	1.1	.
C/C(=N\NC(=O)c1ccccc1)c1ccc(-n2ccnc2)cc1	0.9	-1.7	-6.0	1	1
O=C(CCN1C(=O)S/C(=C/c2ccc(Cl)cc2)C1=O)N1CCOCC1	0.9	4.3	-14.0	1	1
COc1ccc2nc(C)cc(SCC(=O)N/N=C/c3ccc(O)c(O)c3)c2c1	0.7	20.1	75.6*	0.8	1.1
Cc1ccc2nc(SCC(=O)Nc3cc([N+](=O)[O-])ccc3F)[nH]c2c1	0.8	1.0	-14.1	1	0.9
CCCn1c(SCC(=O)NCc2ccccc2)nnc1-c1ccncc1	1.1	0.6	-15.5	1	1.1
O=C1CCCC2=C1C(c1ccncc1)n1c(nc3ccccc31)N2 (configuration not stated)	1.1	-3.1	19.9	1	1
Cc1cc(NC(=O)COC(=O)c2n[nH]c3ccccc23)no1	1	-3.7	52.0*	1	0.9
CCc1ccc(-c2cn3nc(C)c(C)nc3n2)cc1	1.8	-4.7	-18.8	1	2.2*
Cc1cccc(C(=O)NNC(=O)c2ccccc2)c1	0.9	-7.2	-13.7	1.1	1
Cc1cc(C)cc(Oc2ccccc2CO)c1	0.9	-4.8	-8.1	1	0.9
C/C(=N\NC(=O)c1cccc(N/N=C(\C)c2ccccc2)c1)c1ccccc1	1.8	0.4	8.1	1	2.7*
O=C(O)CCCn1cc(NC(=O)c2ccc(Br)o2)cn1	1	-2.4	-9.3	1	0.9
C/C(=N\Nc1ccc(Cl)c(Cl)c1)c1ccc(-n2ccnc2)cc1	1.7	-2.7	1.9	1	2.6*
O=C(Nc1nc2c(s1)CN(Cc1ccccc1)CC2)C1CCC1	0.8	-4.6	-4.4	1	0.7
C/C(=N\NC(=O)c1cccc(N/N=C(\C)c2ccncc2)c1)c1ccncc1	1.7	1.4	1.3	1	2.5*
C/C(=N\Nc1cccc(C(F)(F)F)c1)c1ccc(O)cc1	1.6	2.1	-15.6	1	2.1*
NC(=O)C1CCN(C(=O)CN2CCCc3ccccc32)CC1	1.5	-3.3	-6.0	1	2*
O=C(NNC(=O)c1ccc(O)cc1O)c1ccc(Cl)cc1	1	0.0	76.1*	1	1
CC1CC(=O)C2=C(C1)Nc1nc3ccccc3n1C2c1cccnc1 (configuration not stated)	0.9	-2.6	53.4*	1	0.8
O=C(c1n[nH]c2ccccc12)N1CCCCC1	0.9	0.3	82.4*	1	0.9
COc1ccccc1C(=O)C1Nc2ccccc2-c2nnc(SC)nc2O1 (configuration not stated)	1.7	3.5	-3.9	1	2.5*
COc1ccc(NC(=O)N/C=C/c2ccco2)cc1	1.8	-2.5	-0.7	1	2.2*
CCOC(=O)Cn1cnc2c(cnn2-c2ccc(Cl)cc2)c1=O	1	-6.1	-9.8	1.1	1
Cc1c2cc(O)c(=O)cc-2oc2cc(O)c(O)cc12	0.5	17.9	57.4*	0.8	0.7

High-throughput results (PubChem BioAssay)
